Shown are actives, neighbours in structure and some others; about 3% of the full set was active somewhere.
MC4R ag barr: activates human MC4R beta-arrestin recruitment. AID 540308. actives 0.98% (n = 360,000). P32245. activation, % at 8.9 µM. U2OS MC4R beta-arrestin complementation, luminescence; percent of melanotan II response, DMSO zero;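 active means activation above a per-plate cutoff, the mean activation of sample wells on that plate plus 3 SD, cut at about 8% in these data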
PfGluPho inh: PfG6PD (Plasmodium falciparum) enzyme inhibition. PfGluPho enzyme, NADPH resazurin-diaphorase fluorescence. inhibition, % at 20 µM. actives 0.78% (n = 350,000). AID 504690;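 active means inhibition reaching at least a set limit at 20 µM in the primary screen, cut at about 59% in these data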;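 further: 0% = DMSO wells with substrate and 100% = DMSO wells lacking glucose-6-phosphate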
ABHD5 PLIN5 PPI: blocks binding of human ABHD5 to perilipin-5; Split G. princeps luciferase complementation, luminescence, 4 h; inhibition, % at 4 µM; actives 0.78% (n = 360,000); AID 602281;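 active means inhibition above the mean inhibition across every tested compound plus 3 SD, cut at about 22% in these data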;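 further: 0% = DMSO only wells and the 100% control is not disclosed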
Target sequence (Q00G26 whole entry, looked up): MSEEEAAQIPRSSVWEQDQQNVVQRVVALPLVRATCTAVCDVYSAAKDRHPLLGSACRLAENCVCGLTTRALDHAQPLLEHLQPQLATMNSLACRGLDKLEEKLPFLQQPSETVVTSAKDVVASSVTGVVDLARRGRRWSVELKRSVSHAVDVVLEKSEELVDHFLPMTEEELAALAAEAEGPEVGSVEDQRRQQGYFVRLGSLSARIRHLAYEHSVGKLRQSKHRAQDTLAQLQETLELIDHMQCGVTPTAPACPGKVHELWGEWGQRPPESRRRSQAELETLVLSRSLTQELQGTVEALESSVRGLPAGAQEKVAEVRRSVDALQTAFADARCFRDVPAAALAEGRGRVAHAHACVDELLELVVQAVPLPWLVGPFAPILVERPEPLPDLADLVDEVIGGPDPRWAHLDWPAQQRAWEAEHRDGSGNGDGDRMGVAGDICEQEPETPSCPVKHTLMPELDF
Target sequence (Q8WTS1 whole entry, looked up): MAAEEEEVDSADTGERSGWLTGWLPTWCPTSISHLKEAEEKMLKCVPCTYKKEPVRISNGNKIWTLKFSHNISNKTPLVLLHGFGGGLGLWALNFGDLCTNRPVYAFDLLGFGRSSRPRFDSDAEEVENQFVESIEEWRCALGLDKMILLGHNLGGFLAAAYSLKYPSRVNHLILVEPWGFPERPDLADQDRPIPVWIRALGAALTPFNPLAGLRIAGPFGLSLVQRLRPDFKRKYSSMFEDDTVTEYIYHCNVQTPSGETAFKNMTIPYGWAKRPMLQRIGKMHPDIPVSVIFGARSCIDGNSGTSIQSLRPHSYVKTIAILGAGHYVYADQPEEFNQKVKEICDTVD
Beta2AR agonist: human beta-2 adrenergic receptor agonism by FAP; P07550; Am2.2-beta2AR cells, FAP receptor internalization, flow cytometry; response, % (concentration not given with the values); actives 0.43% (n = 340,000); AID 504454;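 active means response above a set limit, near 3 SD of response in nonfluorescent compounds, cut at about 42% in these data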
MC4R antagonist: human MC4R antagonism in cAMP assay; MC4R-expressing cells, MTII-stimulated cAMP, LANCE TR-FRET; P32245; inhibition, % at 6.5 µM; actives 0.48% (n = 360,000);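 active means inhibition above its plate's cutoff, the mean of tested wells on that plate plus 3 SD, cut at about 29% in these data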;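 further: 0% = Melanotan II alone and 100% = Melanotan II plus saturating MCL0020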
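System: U2OS cells stably expressing human melanocortin 4 receptor (MC4R). Reagent: Melanotan II challenge after compound preincubation. Doses: 6.5 µM. Times: 30-min compound, 1-h challenge, 1-h detection, room temperature. Measured by: TR-FRET with Eu-cAMP and labeled anti-cAMP, 671 nm. Replicates: singlicate.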
MC4R barr conf: human MC4R beta-arrestin agonism confirmation; actives 31% (n = 2,400); activation, % at 8.9 µM; U2OS MC4R beta-arrestin recruitment, luminescence; scaled DMSO 0%, Melanotan II 100%; shares compounds with MC4R ag barr;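 active means mean activation across replicates above the hit cutoff set in the earlier primary screen, cut at about 8% in these data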
MOR DOR agonist: counter-screen for MC4R agonists: agonists of mu-delta opioid heterodimer | shares compounds with MC4R ag barr | U2OS PathHunter beta-arrestin, beta-gal luminescence; percent of deltorphin B response, DMSO zero | activation, % at 9.2 µM | actives 5.8% (n = 2,400) | AID 602194;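 active means mean activation across replicates exceeds the hit threshold derived in the earlier primary screen, cut at about 18% in these data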;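 further: 100% = deltorphin B at 0.9 µM final and 0% = DMSO alone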
Starred values were filed as active, the others as inactive.

For Cc1ccc(-n2nnc3c(SCC(=O)NCc4ccco4)ncnc32)cc1 the results were MC4R ag barr 13*, PfGluPho inh -6, ABHD5 PLIN5 PPI 4, Beta2AR agonist 13, MC4R antagonist 4, MC4R barr conf 1 and MOR DOR agonist 5.
For CC(C)(C)NC(=O)CN(C(=O)CCC(=O)Nc1nccs1)c1ccccc1F the results were MC4R ag barr 12*, PfGluPho inh -11, ABHD5 PLIN5 PPI 1, MC4R antagonist 10, MC4R barr conf 0 and MOR DOR agonist 2.
Screening COC(=O)c1ccccc1NC(=O)C1CC(c2ccccc2O)=NO1 (configuration not stated) returned MC4R ag barr 14*, PfGluPho inh 1, ABHD5 PLIN5 PPI 8, Beta2AR agonist -3, MC4R antagonist 6, MC4R barr conf -2 and MOR DOR agonist 4.
`CCCCCNCC(=O)Nc1cccc(C(=O)Nc2cccc(C(F)(F)F)c2)c1` gave MC4R ag barr 15*, PfGluPho inh 17, ABHD5 PLIN5 PPI 9, Beta2AR agonist 5, MC4R antagonist -5, MC4R barr conf 16* and MOR DOR agonist 14.
For Nc1nonc1-c1nc2ccccc2n1Cc1ccc(Cl)cc1 the results were MC4R ag barr 11*, PfGluPho inh -4, ABHD5 PLIN5 PPI 4, Beta2AR agonist -2, MC4R antagonist -6, MC4R barr conf -1 and MOR DOR agonist 5.
`CC1(C)CC(=O)C2=C(C1)N(c1cccc(Cl)c1)C(=O)NC2(C(F)(F)F)C(F)(F)F` gave MC4R ag barr -1, PfGluPho inh -12, ABHD5 PLIN5 PPI -1, Beta2AR agonist 2 and MC4R antagonist 3.
Screening NC1=NC(=O)/C(=C/c2c(OS(=O)(=O)c3ccc(Cl)cc3)ccc3ccccc23)S1 returned MC4R ag barr 9.6*, PfGluPho inh 5, ABHD5 PLIN5 PPI 2, Beta2AR agonist -10, MC4R antagonist 7, MC4R barr conf 2 and MOR DOR agonist 5.
Screening CCCn1nnc(NC(=O)c2ccc(-c3cc(Cl)ccc3Cl)o2)n1 returned MC4R ag barr 9.6*, PfGluPho inh -3, ABHD5 PLIN5 PPI -2, Beta2AR agonist 4, MC4R antagonist 2, MC4R barr conf 8 and MOR DOR agonist 3.
`CCOC(=O)CSc1nc2cc(OCC)ccc2cc1C#N` gave MC4R ag barr 31*, PfGluPho inh -1, ABHD5 PLIN5 PPI 7, Beta2AR agonist 11, MC4R antagonist -2, MC4R barr conf 5 and MOR DOR agonist 10.
For COc1ccc(NC(=O)c2cc(-c3ccccn3)nc3c(C)cc(C)cc23)c(C)c1 the results were MC4R ag barr 12*, PfGluPho inh -19, ABHD5 PLIN5 PPI -4, Beta2AR agonist 9, MC4R antagonist 20, MC4R barr conf 3 and MOR DOR agonist 3.
Screening CC12CCC(=O)N1C(C(=O)Nc1nc(-c3ccccc3Cl)cs1)CS2 (configuration not stated) returned MC4R ag barr -2, PfGluPho inh 14, ABHD5 PLIN5 PPI -9, Beta2AR agonist 1 and MC4R antagonist -10.
Screening CCOc1ccc(N/C=C/C(=O)c2ccccc2)c([N+](=O)[O-])c1 returned MC4R ag barr 27*, PfGluPho inh -58, ABHD5 PLIN5 PPI 4, Beta2AR agonist -4, MC4R antagonist -12, MC4R barr conf 4 and MOR DOR agonist 3.
O=C(Oc1cccc(C(=S)N2CCOCC2)c1)c1cccc([N+](=O)[O-])c1 was read as MC4R ag barr -2, PfGluPho inh 51, ABHD5 PLIN5 PPI -7, Beta2AR agonist 8 and MC4R antagonist 15.
For CC(C)NC(=O)c1cc2ccccc2o1 the results were MC4R ag barr 1, PfGluPho inh 2, ABHD5 PLIN5 PPI -7, Beta2AR agonist -4 and MC4R antagonist -1.
Screening CC(=O)Nc1cc(-c2ccc(CO)cc2)cn2c(-c3cccc(C(F)(F)F)c3)cnc12 returned MC4R ag barr 19*, ABHD5 PLIN5 PPI -1, MC4R antagonist 9, MC4R barr conf 20* and MOR DOR agonist 3.
O=C(CN1C(=O)NC2(CCCCC2)C1=O)Nc1ccccc1N1CCCC1 was read as MC4R ag barr -1, PfGluPho inh -11, ABHD5 PLIN5 PPI 5, Beta2AR agonist -1 and MC4R antagonist 4.
For COc1ccc(NC(=O)COC(=O)c2c(NC(C)=O)sc(C)c2C)cc1 the results were MC4R ag barr 31*, PfGluPho inh -5, ABHD5 PLIN5 PPI 4, MC4R antagonist -2, MC4R barr conf 18* and MOR DOR agonist 3.
`CN(C)CCCN(C(=O)COc1ccccc1)c1nc2ccc(F)cc2s1` gave MC4R ag barr 0, PfGluPho inh 15, ABHD5 PLIN5 PPI 6, Beta2AR agonist -3 and MC4R antagonist 2.
O=c1[nH]nc(SC2CCCCC2)c(=O)[nH]1 was read as MC4R ag barr -1, PfGluPho inh -14, ABHD5 PLIN5 PPI -8, Beta2AR agonist 5 and MC4R antagonist 15.
Screening COc1ccc(-c2cn[nH]c2-c2ccc(OCc3ccccc3F)cc2O)cc1OC returned MC4R ag barr 14*, PfGluPho inh -30, ABHD5 PLIN5 PPI -7, Beta2AR agonist 36, MC4R antagonist 0, MC4R barr conf 3 and MOR DOR agonist 12.
For O=S(=O)(c1ccccc1)N(CC(O)COc1ccccc1)c1ccccc1 (configuration not stated) the results were MC4R ag barr 0, PfGluPho inh -9, ABHD5 PLIN5 PPI -7, Beta2AR agonist -7 and MC4R antagonist -2.
For O=C(COc1ccccc1Cl)Nc1ccc2oc(=O)ccc2c1 the results were MC4R ag barr 12*, PfGluPho inh 8, ABHD5 PLIN5 PPI 3, Beta2AR agonist -5, MC4R antagonist -4, MC4R barr conf 7 and MOR DOR agonist 6.
`COc1ccc(N2CCN(CC(=O)Nc3nnc(-c4ccccc4)s3)CC2)cc1` gave MC4R ag barr 11*, PfGluPho inh -4, ABHD5 PLIN5 PPI 2, Beta2AR agonist 8, MC4R antagonist 3, MC4R barr conf 1 and MOR DOR agonist 4.
Screening O=C1CN(C(=O)CN2CCN(S(=O)(=O)c3ccccc3)CC2)c2ccccc2N1 returned MC4R ag barr 0, PfGluPho inh -1, ABHD5 PLIN5 PPI 7 and MC4R antagonist 3.
For O=c1ccsc2ccccc12 the results were MC4R ag barr 0, PfGluPho inh 7, ABHD5 PLIN5 PPI -3 and MC4R antagonist 0.
